Data published in the array DNA melting data of Ke et al. (doi:10.1101/2024.01.08.574731).

Columns and labels:
[1] = melting temperature; fluorescence melt of hairpins on a sequencing array, two-state fit, raised by 9.35 °C to match UV melts; conditions: sodium 0.088 M
In short: (§1)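 On a sequenced MiSeq flow cell, library hairpins with annealed Cy3 and quencher oligos were imaged for Cy3 fluorescence in 2.5 °C steps up to 60 °C, in 50 mM Na-HEPES pH 8.0, 25 mM NaCl. Normalisation used pre-quench Cy3 and control constructs. Bootstrapped two-state fits gave melting temperature and folding enthalpy, combined by inverse variance across four replicates and with fitted temperatures raised by 9.35 °C to match UV melts.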

[2] = folding enthalpy; higher = less favourable; fluorescence melt of hairpins on a sequencing array, two-state fit; conditions: sodium 0.088 M
In short: as §1

Sequence	Tm [1]	folding enthalpy [2]
GCCTCGCGAAAGCGTAGC ((..(((....)))..))	44 °C	-11.8 kcal/mol
GCCTCGCGAAAGCGTTGC ((..(((....)))..))	39.9 °C	-15.7 kcal/mol
GCCTCGGGAAACCGAGAC (.(((((....))))).)	46.2 °C	-15.8 kcal/mol
GCCTCTCCGAAAGGAGGC (((..(((....))))))	52.9 °C	-12.4 kcal/mol
GCCTCTCGAAAGAGGGC (((.(((....))))))	54.4 °C	-30.6 kcal/mol
GCCTCTCGAAAGAGGGGC (((.(((....))).)))	63.2 °C	-34.1 kcal/mol
GCCTGACCGAAAGGTGGC (((..(((....))))))	51.2 °C	-23.4 kcal/mol
GCCTGACGAAAGTCCGGC (((.(((....))).)))	56.7 °C	-41.4 kcal/mol
GCCTGAGGAAACTCAGAC (.(((((....))))).)	40.7 °C	-16.7 kcal/mol
GCCTGATCGAAAGATGGC (((..(((....))))))	41.9 °C	-25.2 kcal/mol
GCCTGCCGAAAGGCCGGC (((.(((....))).)))	64.3 °C	-22.4 kcal/mol
GCCTGCGAAAGCACAGGC ((((((....)))..)))	55.5 °C	-24 kcal/mol
GCCTGCGAAAGCATTGGC ((((((....)))..)))	50.9 °C	-21.2 kcal/mol
GCCTGCTCGAAAGAGGGC (((..(((....))))))	44.5 °C	-15.7 kcal/mol
GCCTGGACGAAAGTCGGC (((..(((....))))))	51.2 °C	-22.6 kcal/mol
GCCTGGCGAAAGCAACGC ((.(.((....)).).))	23.9 °C	-4.54 kcal/mol
GCCTGGCGAAAGCCCCGC ((..(((....)))..))	36.3 °C	-8.33 kcal/mol
GCCTGGCGAAAGCGAAGC ((.(.((....)).).))	31.9 °C	-7.77 kcal/mol
GCCTGGCGAAAGCGATGC ((.(.((....)).).))	37 °C	-6.61 kcal/mol
GCCTGGCGAAAGCGTGGC (((..((....))..)))	58.9 °C	-24.3 kcal/mol
GCCTGTGGAAACATAGGC ((((.((....)).))))	52.4 °C	-42.2 kcal/mol
GCCTGTTCGAAAGAAGGC (((..(((....))))))	38.8 °C	-25.6 kcal/mol
GCCTTACGAAAGTAGGC (((.(((....))))))	54.2 °C	-29.1 kcal/mol

Sequence	Tm [1]	folding enthalpy [2]
GCCTTAGGAAACTAAGGC (((((((....)))))))	60.3 °C	-37 kcal/mol
GCCTTCACGAAAGTGGGC (((..(((....))))))	46.6 °C	-18.6 kcal/mol
GCCTTCCGAAAGGACGGC (((.(((....))).)))	57.3 °C	-41.6 kcal/mol
GCCTTCCGAAAGGAGGGC (((.(((....))).)))	62.2 °C	-37 kcal/mol
GCCTTCGAAAGAAACGGC ((((((....)))..)))	36.2 °C	-23.7 kcal/mol
GCCTTCGAAAGAACGGC ((((((....))).)))	48.2 °C	-29.2 kcal/mol
GCCTTGCGAAAGCACTGC ((..(((....)))..))	40.3 °C	-8.58 kcal/mol
GCCTTGCGAAAGCCCGGC (((..((....))..)))	41.8 °C	-23.2 kcal/mol
GCCTTGCGAAAGCGATGC ((.(.((....)).).))	47.4 °C	-11.3 kcal/mol
GCCTTGCGAAAGCTAAGC ((.(.((....)).).))	45.8 °C	-9.38 kcal/mol
GCCTTGGGAAACCAAGAC (.(((((....))))).)	38.7 °C	-19.3 kcal/mol
GCCTTGGGAAACTGAGGC ((((..(....)..))))	45.1 °C	-29.9 kcal/mol
GCCTTTACGAAAGTAGGC (((..(((....))))))	43.5 °C	-28.7 kcal/mol
GCCTTTCCGAAAGGAGGC (((..(((....))))))	44.6 °C	-19.9 kcal/mol
GCCTTTGCGAAAGCAGGC (((..(((....))))))	50.3 °C	-20.9 kcal/mol
GCCTTTGGAAACAAGGGC (((.(((....))).)))	48.9 °C	-40.2 kcal/mol
GCCTTTTCGAAAGAAGGC (((..(((....))))))	42.7 °C	-30.4 kcal/mol
GCGAAAAATCGC ((((....))))	36.2 °C	-9.87 kcal/mol
GCGAAAACGAAAGTTCGC (((..(((....))))))	51.6 °C	-30.4 kcal/mol
GCGAAAATTCGC ((((....))))	47.8 °C	-18.6 kcal/mol
GCGAAACTCGC ((((...))))	47.4 °C	-18.9 kcal/mol
GCGAAAGAAATTTCGC ((((((....))))))	55 °C	-34 kcal/mol
GCGAAAGCGAAAGCTCGC (((..(((....))))))	56.3 °C	-24.2 kcal/mol
